Most compounds without a hit are left out; they make up all but 3.5% or so of the library.
RGS4 pot: potentiators or activators of RGS4; AID 463111; B-score at 10 µM; 0.92% of 310,000 active; HEK293 M3R/inducible RGS4, carbachol calcium flux Fluo4; stronger effect = lower value;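 active = B-score of the integrated calcium signal more than 4 SD below the library mean, with starting fluorescence not abnormally high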;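 note: negative B-score means reduced calcium response which marks RGS4 activation or potentiation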
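Material: Inducible-RGS4 HEK293 cells carrying M3 receptor; also added: carbachol at ECmax as muscarinic agonist stimulus; incubation: compound preincubation 20 min at room temperature before agonist; signal: Fluo4-AM (2 µM) calcium-flux fluorescence, kinetic read; measure: integrated calcium ratio converted to B score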
MrgX1 antagonist: antagonists of human MrgX1 receptor; Q96LB2; MRGX1-HEK293 calcium flux, Fluo-4, BAM8-22 antagonism; stronger effect = lower value; 1.3% of 310,000 active; B-score at 10 µM;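 active = calcium-response B-score plate-corrected more than 3 library SD below zero, starting fluorescence within 5 deviations, no agonist response on first addition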;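 note: peak minus trough fluorescence over baseline after final BAM8-22 challenge near maximal dose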
Target sequence (Q96LB2 whole entry, looked up): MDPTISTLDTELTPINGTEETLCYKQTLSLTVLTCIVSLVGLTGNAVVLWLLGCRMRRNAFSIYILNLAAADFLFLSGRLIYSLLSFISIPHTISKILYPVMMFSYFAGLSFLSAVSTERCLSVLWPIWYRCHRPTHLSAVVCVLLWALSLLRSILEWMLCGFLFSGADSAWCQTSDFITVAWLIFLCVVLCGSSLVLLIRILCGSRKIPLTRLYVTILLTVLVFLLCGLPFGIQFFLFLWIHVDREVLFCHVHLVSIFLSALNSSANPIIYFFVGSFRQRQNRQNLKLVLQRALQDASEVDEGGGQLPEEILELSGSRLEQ
MrgX1 allo act: human MrgX1 positive allosteric modulation, primary screen; Q96LB2; MrgX1-HEK293, Fluo-4 calcium flux, FDSS; stronger effect = higher value; B-score at 10 µM; 0.63% of 310,000 active;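 active = plate-corrected calcium response at least 3 library SD above typical, normal starting fluorescence, not activating the receptor alone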;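 note: compound read alongside a low EC10 to EC30 dose of BAM8-22 agonist; peak minus trough fluorescence over baseline measured at the second addition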
RGS4 inh: inhibitors of human RGS4 | B-score at 10 µM | P49798 | HEK293 M3R/RGS4 inducible, Fluo-4 calcium flux; stronger effect = higher value; triggered by carbachol at its EC20 | 0.45% of 310,000 active | AID 463165;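 active = B-score, a plate-corrected calcium signal, over three deviations above library mean, with baseline fluorescence within five deviations of library mean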;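 note: RGS4 expression induced by doxycycline in cells with stable M3 receptor; B-score is computed from the integrated fluorescence ratio over baseline after carbachol; higher B-score means a larger calcium signal and so more RGS4 inhibition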
Target sequence (P49798 whole entry, looked up): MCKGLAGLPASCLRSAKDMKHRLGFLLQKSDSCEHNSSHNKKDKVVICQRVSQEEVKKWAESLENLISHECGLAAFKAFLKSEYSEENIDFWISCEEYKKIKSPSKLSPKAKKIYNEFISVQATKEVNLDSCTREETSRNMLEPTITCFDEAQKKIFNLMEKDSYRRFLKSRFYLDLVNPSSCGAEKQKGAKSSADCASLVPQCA
MrgX1 agonist: human MrgX1 receptor agonism, primary screen; Q96LB2; MrgX1-HEK293 cells, Fluo-4 calcium fluorescence, agonist mode; stronger effect = higher value; B-score at 10 µM; 0.44% of 310,000 active; AID 588627;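 active = calcium response B-score plate-corrected fluorescence ratio at least 3 library SD, with starting fluorescence B-score inside 5 SD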
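Material: MrgX1-expressing HEK293 cells / Dosing: compound as first of three additions / Incubation: overnight seeding, then 1 h dark dye loading / Signal: Fluo-4 NW calcium fluorescence / Evaluation: B-scored fluorescence response ratio / Benchmarks: positive and negative control wells on each plate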
MrgX1 allo conf: human MrgX1 positive allosteric modulation, re-confirmation; 13% of 1,200 active; shares compounds with MrgX1 allo act; MrgX1-HEK293, Fluo-4 calcium fluorescence, FDSS; activation (ratio percentage), % at 10 µM;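 active = ratio at least 3 SD above the weak peptide control, stable starting fluorescence, no direct agonism earlier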;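 note: compound followed by low BAM8-22 agonist challenge near EC20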
MrgX1 antag conf: human MrgX1 receptor antagonism, re-confirmation screen | shares compounds with MrgX1 antagonist | 19% of 2,300 active | MrgX1-HEK293, BAM8-22 calcium flux, Fluo-4; stronger effect = lower value | remaining BAM8-22 calcium response % of control (stronger effect = lower value), % at 10 µM;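 active = remaining agonist calcium response no higher than 100% minus 3 SD of agonist-only control wells, with starting fluorescence near control levels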;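 note: agonist BAM8-22 given at a near maximal EC90 to ECmax level; peak minus minimum fluorescence divided by baseline after agonist addition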
HEK293 Ca flux: activity in parental HEK293 cells lacking MrgX1; shares compounds with MrgX1 antagonist; Fluo-4 calcium fluorescence, FDSS; fluorescence ratio F(max-min)/F0 at 10 µM; 2% of 4,000 active; AID 624111;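 active = duplicate-averaged calcium fluorescence ratio at least three times the standard deviation of buffer wells, a nonspecific response in parental cells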
HEK293 Ca counter: activity in parental HEK293 cells without MrgX1; shares compounds with MrgX1 antagonist; parental HEK293 calcium flux, Fluo-4 fluorescence ratio; stronger effect = higher value; fluorescence ratio F(max-min)/F0 at 10 µM; 0.4% of 4,000 active; AID 624114;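 active = calcium fluorescence ratio, averaged over duplicates, at least 3 SD of the buffer-well ratio, meaning a nonspecific response in receptor-free cells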;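 note: untransfected parental HEK293 lacking MrgX1 used as counterscreen for MrgX1 allosteric activators; fluorescence change taken during the second addition on a kinetic imager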
HEK293 Ca cntr2: activity in parental HEK293 cells lacking MrgX1 receptor | shares compounds with MrgX1 antagonist | Fluo-4 calcium fluorescence (FDSS); stronger effect = higher value | fluorescence ratio F(max-min)/F0 at 10 µM | 8.7% of 4,000 active;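 active = calcium fluorescence ratio at least three times the spread of buffer wells, meaning a non-specific response in parental cells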
Starred values were filed as active, the others as inactive; i = inactive; x = not tested or not shown.

SMILES	RGS4 pot	MrgX1 antagonist	MrgX1 allo act	RGS4 inh	MrgX1 agonist	MrgX1 allo conf	HEK293 Ca flux	HEK293 Ca counter	HEK293 Ca cntr2	others
Cc1nn2c(N3CCOCC3)cc(C(C)(C)C)nc2c1-c1ccc(Cl)cc1	i	x	x	i	x	x	x	x	x
O=C(Nc1ccc(F)c(Cl)c1)N1CCCC1	i	i	13*	i	i	i	i	i	i
O=C(Cc1ccccc1)NCC(=O)OCC(=O)c1ccc(Cl)cc1	i	i	i	i	i	x	x	x	x
COc1cc(SC)ccc1C(=O)NCC1CCCCC1	i	i	i	i	i	x	x	x	x
CC(C)CN1CCN(Cc2nc3ccccc3s2)CC1CCO (stereo not given)	i	i	i	i	i	x	x	x	x
COc1ccc(CNC(=O)CN(C(=O)c2csnn2)c2cccc3ccccc23)cc1	i	i	i	i	i	x	x	x	x
O=C(COc1ccc(Cl)cc1Cl)Nc1cccnc1	i	i	8.7*	i	i	i	i	i	i
Cc1cccc(C)c1NC1=NC(=S)N(c2ccc(C(=O)O)cc2)C12CCCCC2	i	i	7.2*	i	i	i	i	i	i
N#Cc1cc(-c2ccccc2)nnc1Sc1ccccc1	i	-4.9*	i	i	i	x	i	i	i	MrgX1 antag conf=79%*
COc1ccc(-c2cn3c(C)c(C(=O)N4CCCc5ccccc54)sc3n2)cc1	i	i	8*	i	i	i	i	i	i
NC(=O)c1c(NC(=O)C2c3ccccc3Oc3ccccc32)sc2c1CCCCC2	i	i	13*	i	i	i	i	i	i
COc1ccc(Br)cc1S(=O)(=O)Nc1cccc(C)n1	i	i	12*	i	i	i	i	i	i
COc1ccc(C(C)=O)cc1CSc1nnc(Nc2ccccc2)s1	i	i	i	i	i	x	x	x	x
O=C(Cc1c(F)cccc1Cl)Nc1nc2ccccc2s1	i	i	21*	i	i	i	i	i	i
Cc1ccccc1NS(=O)(=O)c1ccc(C(=O)N2CCCC2)cc1	i	i	i	i	i	x	x	x	x
Cc1nn(CCCC(=O)NC(C)c2ccccc2)c(=O)c2nn(-c3ccccc3)c(C)c12 (stereo not given)	i	i	i	i	i	x	x	x	x
COC(=O)CCSC(=S)N1CCOCC1	i	i	i	i	i	x	x	x	x
Cc1cc(C)c(S(=O)(=O)NCCc2ccccc2)c(C)c1	i	i	9.7*	i	i	i	i	i	i
Cc1nc2ccccc2c2oc(C(=O)NC3CC3)cc12	i	i	i	i	i	x	x	x	x
COc1ccc(-c2csc(=NCCO)n2-c2ccccc2)cc1	i	-5.8*	8.7*	i	i	20%*	i	i	i	MrgX1 antag conf=i
CC(=O)c1cccc(NC(=O)C2CCCCC2)c1	i	i	i	i	i	x	x	x	x

Compound activity: PubChem, Johns Hopkins Ion Channel Center
